In ChEMBL document CHEMBL2396651, “Improving the biological activity of the antimicrobial peptide anoplin by membrane anchoring through a lipophilic amino acid derivative” (Bioorg Med Chem Lett, 2013):
≈ marks a conversion by molar mass, not a printed value. Numbered stars: 1 amine (or outer) side, 2 acyl side, 3 side chain; on linkers, the order of the positions; unused ones are H or OH. Square brackets hold non-standard residues; d marks the D form. Peptide text beside a SMILES is read from it. * marks the point of attachment. X1 = CCCCCCCCC[C@H](N[*:1])C(=O)[*:2]; Decanoyl = CCCCCCCCCC(=O)*

What was measured:
[1] = Hemolytic activity in sheep erythrocytes after 1 hr; assay type: ADME, cell-based; details: Ovis aries, Erythrocyte
How it was run: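 Red blood cells were exposed to the peptides, and hemoglobin leakage was the read-out.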

[2] = Therapeutic index, ratio of EC50 for hemolysis of sheep erythrocytes to MIC for Escherichia coli ATCC 8739; details: read-out: TI
How it was run: (§1)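 Computed as the hemolytic EC50 divided by the MIC against the named strain, both in the same mass-per-volume units. Both inputs come from this paper's hemoglobin-leakage and growth-inhibition assays.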

[3] = Induction of membrane lysis in DOPC large unilamellar vesicles model assessed as release of carboxyfluorescein at 50 ug/mL by fluorescence spectroscopic analysis relative to control; assay type: physicochemical
Staphylococcus aureus = assay: Antibacterial activity against Staphylococcus aureus ATCC […] assessed as growth inhibition after 24 hrs by broth microdilution method; assay type: functional
[4] = Induction of membrane lysis in DOPC/DOPG large unilamellar vesicles model assessed as release of carboxyfluorescein at 50 ug/mL by fluorescence spectroscopic analysis relative to control; assay type: physicochemical
Escherichia coli = assay: Antibacterial activity against Escherichia coli ATCC 8739 assessed as growth inhibition after 24 hrs by broth microdilution method; assay type: functional; details: ATCC 8739, 24 h
[5] = Therapeutic index, ratio of EC50 for hemolysis of sheep erythrocytes to MIC for Staphylococcus aureus ATCC […]; details: read-out: TI; how it was run: as §1

Row | Compound | EC50 [1] | selectivity ratio [2] | Activity [3] | MIC (Staphylococcus aureus) | Activity [4] | MIC (Escherichia coli) | selectivity ratio [5]
1 | CCCCCCCCCC(=O)NCC(=O)N[C@@H](CC(C)C)C(=O)N[C@@H](CC(C)C)C(=O)N[C@@H](CCCCN)C(=O)N[C@@H](CCCNC(=N)N)C(=O)N[C@H](C(=O)N[C@@H](CCCCN)C(=O)N[C@H](C(=O)N[C@@H](CC(C)C)C(=O)N[C@@H](CC(C)C)C(N)=O)[C@@H](C)O)[C@@H](C)CC (Decanoyl-GLLKRIKTLL-NH2) | 5 mg/L (≈ 3.82 µM) | 2 | 62% | 2.5 mg/L (≈ 1.91 µM) | 100% | 2.5 mg/L (≈ 1.91 µM) | 2
2 | CCCCCCCCC[C@H](NC(=O)[C@H](CC(C)C)NC(=O)[C@@H](NC(=O)[C@H](CCCCN)NC(=O)[C@@H](NC(=O)[C@H](CCCNC(=N)N)NC(=O)[C@H](CCCCN)NC(=O)[C@H](CC(C)C)NC(=O)[C@H](CC(C)C)NC(=O)CN)[C@@H](C)CC)[C@@H](C)O)C(N)=O (H-GLLKRIKTL[X1]-NH2) | 77 mg/L (≈ 62.9 µM) | 3.7 | 48% | 2.5 mg/L (≈ 2.04 µM) | 48% | 10.3 mg/L (≈ 8.42 µM) | 30.8
3 | CCCCCCCCC[C@H](NC(=O)[C@H](CCCNC(=N)N)NC(=O)[C@H](CCCCN)NC(=O)[C@H](CC(C)C)NC(=O)[C@H](CC(C)C)NC(=O)CN)C(=O)N[C@@H](CCCCN)C(=O)N[C@H](C(=O)N[C@@H](CC(C)C)C(=O)N[C@@H](CC(C)C)C(N)=O)[C@@H](C)O (H-GLLKR[X1]KTLL-NH2) | 39 mg/L (≈ 31.9 µM) | 1.9 | 45% | 2.5 mg/L (≈ 2.04 µM) | 48% | 10.3 mg/L (≈ 8.42 µM) | 15.6
4 | CCCCCCCCC[C@H](NC(=O)CN)C(=O)N[C@@H](CC(C)C)C(=O)N[C@@H](CCCCN)C(=O)N[C@@H](CCCNC(=N)N)C(=O)N[C@H](C(=O)N[C@@H](CCCCN)C(=O)N[C@H](C(=O)N[C@@H](CC(C)C)C(=O)N[C@@H](CC(C)C)C(N)=O)[C@@H](C)O)[C@@H](C)CC (H-G[X1]LKRIKTLL-NH2) | 108 mg/L (≈ 88.3 µM) | 10.5 | 47% | 2.5 mg/L (≈ 2.04 µM) | 48% | 5.2 mg/L (≈ 4.25 µM) | 43.2
5 | H-GLLKRIKTLL-NH2 [ANOPLIN] | > 500 mg/L | > 12.2 | 41% | 20.6 mg/L | 35% | 41 mg/L | > 24.3
